# Measured values taken from publication PMC5860981 (Journal of immunology (Baltimore, Md. : 1950), 2018).
# Experiments:
# Assay type in all cases: cell-based, human
# NETs = test: Detection of LL-37 in NETs by immunofluorescence microscopy; settings: 100 μM, PMA-induced NETs, antibody specific for native LL-37
# In short: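 Human neutrophils, hypotonically lysed to remove RBCs, seeded at 1 × 10^5 cells on 1% BSA-treated coverslips, 30 min at 37 °C, 5% CO2. Where indicated, 100 μM PAD inhibitor. NETs induced with 25 nM PMA, 3 h. Fixed in 3.7% paraformaldehyde; mouse anti-LL-37 (1:50, 1 h RT), Alexa-Fluor-647 anti-mouse (1:1000, 45 min), Hoechst 1 μg/mL; imaged at 20×.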
# pDCs = test: pDC stimulation with NETs
# neutrophils = test: PMA-induced NET formation in neutrophils; settings: 100 μM, neutrophils stimulated with 25 nM PMA 3 h
smiles,measurement,setting,value
"NC(=O)[C@H](CCCN=C(N)CCl)NC(=O)c1ccccc1 [Cl-A, Cl-amidine]","LL-37 fluorescence spots relative to amount of NETs, versus no inhibitor",NETs,3 times
same,IL-6 in conditioned medium from pDCs treated with NETs generated in the presence of inhibitor,"pDCs; 100 μM inhibitor, ELISA",substantial amount of IL-6
same,MxA expression in pDCs exposed to NETs pre-treated with inhibitor,"pDCs; NETs from neutrophils given 100 μM inhibitor before PMA, real-time PCR",upregulated markedly
same,NET formation and levels of citrullination,neutrophils,reduced both the levels of citrullination (Figure S3) and NET formation
